The values that follow come from ChEMBL document CHEMBL4261527, “Benzylsulfanyl benzo-heterocycle amides and hydrazones as new agents against drug-susceptible and resistant Mycobacterium tuberculosis” (Medchemcomm, 2017).

The structures appear in SMILES notation. ≈ marks a conversion by molar mass, not a printed value. Calls of active or inactive are those of the source. The rule behind the calls is not given here.

The test system of test [1] is Mycobacterium tuberculosis. In words: Antitubercular activity against Mycobacterium tuberculosis H37Ra harboring pTYOK infected in Balb/c mouse assessed as bacterial growth inhibition at 10 mg/kg qd measured at 2 days interval for 6 days by luminometric method. The class given is functional, organism-based. In short, it runs like this:
(§1)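 Mice infected with marker-free autoluminescent Mtb H37Ra and dosed once daily for 6 consecutive days; vehicle CMC-Na. Read-out is the luminescence ratio RLU on day n over RLU on day 0, plotted against days after the first treatment.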

In test [2] the test system is Mycobacterium tuberculosis. In words: Antimycobacterial activity against extensively drug-resistant Mycobacterium tuberculosis clinical isolate. In kind it is functional. In short, it runs like this: (§2)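 Clinical isolates coded 960 (drug-susceptible), 330 (MDR) and 431 (XDR); MIC reported in μM.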
The subject of test [3] is Mycobacterium tuberculosis. In words: Antimycobacterial activity against multidrug-resistant Mycobacterium tuberculosis clinical isolate. The class given is functional. The procedure, abridged: as §2
The test system of test [4] is Mycobacterium tuberculosis. In words: Antimycobacterial activity against ethionamide-resistant Mycobacterium tuberculosis ATCC 35830 by resazurin dye based fluorimetric method. In kind it is functional.
The test system of test [5] is Mycobacterium tuberculosis. In words: Antimycobacterial activity against kanamycin-resistant Mycobacterium tuberculosis ATCC 35827 by resazurin dye based fluorimetric method. In kind it is functional.
Test [6] deals with Mycobacterium tuberculosis. In words: Antimycobacterial activity against streptomycin-resistant Mycobacterium tuberculosis ATCC 35820 by resazurin dye based fluorimetric method. The class given is functional.
Test [7] deals with Mycobacterium tuberculosis. In words: Antimycobacterial activity against ethambutol-resistant Mycobacterium tuberculosis ATCC 35837 by resazurin dye based fluorimetric method. In kind it is functional.
Test [8] relates to Mycobacterium tuberculosis. In words: Antimycobacterial activity against rifampicin-resistant Mycobacterium tuberculosis H37Rv by resazurin dye based fluorimetric method. The class given is functional.
Test [9] relates to Mycobacterium tuberculosis. In words: Potency index, ratio of ftivazide MIC to test compound MIC for extensively drug-resistant Mycobacterium tuberculosis clinical isolate. In kind it is functional.
Test [10] concerns Mycobacterium tuberculosis. In words: Antitubercular activity against Mycobacterium tuberculosis H37Ra harboring pTYOK infected in Balb/c mouse assessed as bacterial growth inhibition at 3.1 mg/kg qd measured at 2 days interval for 6 days by luminometric method. In kind it is functional, organism-based. The procedure, abridged: as §1
Test [11] concerns Mycobacterium tuberculosis. In words: Potency index, ratio of isoniazid MIC to test compound MIC for extensively drug-resistant Mycobacterium tuberculosis clinical isolate. The class given is functional.

On to `CO[C@H]1/C=C/O[C@@]2(C)Oc3c(C)c(O)c4c(O)c(c(/C=N/N5CCN(C)CC5)c(O)c4c3C2=O)NC(=O)/C(C)=C\C=C\[C@H](C)[C@H](O)[C@@H](C)[C@@H](O)[C@@H](C)[C@H](OC(C)=O)[C@@H]1C` [RIFAMPIN], for which the “growth inhibition (GI)” value in test [1] was “Active”. The MIC in [2] and in [3] was more than 19 µM each time.
Consider `NNC(=O)c1ccncc1` [ISONIAZID], for which the MIC in test [2] amounted to 64 µM (≈ 8.78 µg/mL); in [3], 8 µM (≈ 1.1 µg/mL).
Consider `O=C(NCc1ccc(CSc2nc3ccccc3o2)cc1)c1ccncc1`, for which the MIC in test [2] stood at 16 µM (≈ 6.01 µg/mL); in test [3] it was 2 µM (≈ 0.751 µg/mL).
Consider `O=C(N/N=C/c1ccc(CSc2nc3ccccc3s2)cc1)c1ccncc1`, for which the MIC was 1.25 µg/mL (≈ 3.09 µM) in test [4]; 0.312 µg/mL (≈ 0.771 µM) in test [5]; more than 12.8 µM in test [2]; 6.4 µM (≈ 2.59 µg/mL) in test [3]; 0.312 µg/mL (≈ 0.771 µM) in [6]; 0.312 µg/mL (≈ 0.771 µM) in test [7]. The same compound registered an MIC in test [8] of 0.625 µg/mL (≈ 1.55 µM).
Take `O=C(N/N=C/c1ccc(CSc2nc3ccccc3[nH]2)cc1)c1ccncc1`: the MIC was 1.25 µg/mL (≈ 3.23 µM) in [4]; 0.156 µg/mL (≈ 0.403 µM) in test [5]; more than 12.8 µM in test [2]; 6.4 µM (≈ 2.48 µg/mL) in [3]; 0.156 µg/mL (≈ 0.403 µM) in test [6]; 0.156 µg/mL (≈ 0.403 µM) in test [7]. For the same compound, in [8], it took 0.312 µg/mL (≈ 0.805 µM) to inhibit growth (MIC).
Regarding `O=C(N/N=C/c1ccc(CSc2nc3ccccc3o2)cc1)c1ccncc1`, the MIC in test [4] worked out at 1.25 µg/mL (≈ 3.22 µM); in [5], 0.156 µg/mL (≈ 0.402 µM); in test [2], 3.2 µM (≈ 1.24 µg/mL); in [3], 6.4 µM (≈ 2.49 µg/mL); in [6], 0.156 µg/mL (≈ 0.402 µM); in test [7], 0.156 µg/mL (≈ 0.402 µM). In test [8], this compound had an MIC of 0.312 µg/mL (≈ 0.803 µM). Also, the Ratio in test [9] was 10; in test [11], 20. Further, the “growth inhibition (GI)” value in [10] was “Active”.
For `COc1cc(/C=N/NC(=O)c2ccncc2)ccc1O` [FTIVAZIDE], the MIC is 1.25 µg/mL (≈ 4.61 µM) in test [4]; 0.156 µg/mL (≈ 0.575 µM) in [5]; 32 µM (≈ 8.68 µg/mL) in test [2]; 16 µM (≈ 4.34 µg/mL) in test [3]; 0.312 µg/mL (≈ 1.15 µM) in test [6]; 0.312 µg/mL (≈ 1.15 µM) in test [7]. Moreover, the MIC in test [8] was 0.312 µg/mL (≈ 1.15 µM).
